Assay results from ChEMBL document CHEMBL1138089, “Cell permeation of a Trypanosoma brucei aldolase inhibitor: evaluation of different enzyme-labile phosphate protecting groups” (Bioorg Med Chem Lett, 2006).
Blank lines part the entries; values can stand above or below the compound they belong to.

Experiments:
MRC5 = test: Cytotoxicity against human MRC5 cells; type: functional, cell-based
Trypanosoma cruzi = test: Inhibitory activity against Trypanosoma cruzi; type: functional, organism-based
Outline: (§1)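 Parasites grown inside host macrophages in serum-containing medium, so compounds must cross the macrophage and parasite membranes; tested in vitro.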

Plasmodium falciparum = test: Inhibitory activity against Plasmodium falciparum; type: functional, organism-based
Leishmania infantum = test: Inhibitory activity against Leishmania […]; type: functional, organism-based; outline: as §1
Trypanosoma brucei = test: Inhibitory activity against Trypanosoma brucei; type: functional, organism-based
Outline: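 Parasites cultured free in serum-containing medium without macrophages; prodrugs tested in vitro against the cultures.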

SMILES: CC(=O)Oc1ccccc1CCC(=O)OCOP(=O)(OCOC(=O)CCc1ccccc1OC(C)=O)Oc1ccc(O)c(C=O)c1
IC50 (MRC5): > 50 µM
IC50 (Trypanosoma cruzi): > 50 µM
IC50 (Plasmodium falciparum): > 50 µM
IC50 (Leishmania infantum): > 50 µM
IC50 (Trypanosoma brucei): > 50 µM

SMILES: CC(=O)OCCSSCCOP(=O)(OCCSSCCOC(C)=O)Oc1ccc(O)c(C=O)c1
IC50 (MRC5): > 50 µM
IC50 (Trypanosoma cruzi): > 50 µM
IC50 (Plasmodium falciparum): > 50 µM
IC50 (Leishmania infantum): > 50 µM
IC50 (Trypanosoma brucei): > 50 µM

SMILES: CC(C)(C)C(=O)SCCOP(=O)(OCCSC(=O)C(C)(C)C)Oc1ccc(O)c(C=O)c1
IC50 (MRC5): 6 µM
IC50 (Trypanosoma cruzi): 15 µM
IC50 (Plasmodium falciparum): 12 µM
IC50 (Leishmania infantum): 25 µM
IC50 (Trypanosoma brucei): 16 µM

SMILES: CC(C)(C)C(=O)OCOP(=O)(OCOC(=O)C(C)(C)C)Oc1ccc(O)c(C=O)c1
IC50 (MRC5): > 50 µM
IC50 (Trypanosoma cruzi): > 50 µM
IC50 (Plasmodium falciparum): > 50 µM
IC50 (Leishmania infantum): > 50 µM
IC50 (Trypanosoma brucei): 20 µM

IC50 (Trypanosoma cruzi): > 50 µM
IC50 (Plasmodium falciparum): > 50 µM
IC50 (Leishmania infantum): > 50 µM
IC50 (Trypanosoma brucei): > 50 µM
SMILES: O=Cc1cc(OP(=O)(O)O)ccc1O
IC50 (MRC5): > 50 µM
